Hits are enriched below; roughly 1.9% of the tested compounds scored in any of these assays.
Glyco luc inh – blocks N-linked glycosylation in D54 reporter cells | 360,000 tested, 0.23% active | D54 ERlucT glycosylation luciferase reporter, 24 h; percent of 100 nM tunicamycin response | reporter increase, % at 12.5 µM | AID 588692;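 active = mean luciferase reporter signal, scaled so untreated is 0 and the glycosylation-blocking control 100, at or above a set limit in every replicate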;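 also: luciferase carries N-glycosylation sites so blocking glycosylation raises the light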
Rtt109 HAT inh – blocks Candida albicans Rtt109/Vps75 acetyltransferase activity. purified Rtt109/Vps75, ThioGlo CoA-SH fluorescence, 4 h. 330,000 tested, 0.16% active. Q5AAJ8. inhibition, % at 34.9 µM. AID 540336;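 active = inhibition of at least 50% in every replicate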
HIV Env fusion – HIV envelope-mediated fusion inhibition; HeLa-JRFL Env/CEM21 cell fusion, luciferase; inhibition, % at 12.3 µM; 360,000 tested, 1.1% active; AID 651610;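 active = mean replicate inhibition score of at least 50 and every replicate individually at or above 50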
SR-BI HDL uptake – mouse SR-BI HDL lipid transfer inhibition. ldlA[mSR-BI] CHO cells, DiI-HDL uptake fluorescence, 3 h. Q61009. 320,000 tested, 0.96% active. inhibition, % at 12.5 µM;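 active = mean replicate inhibition of at least 70% and a set share of replicates each scoring 70 or more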
Target sequence (Q61009 whole entry, looked up): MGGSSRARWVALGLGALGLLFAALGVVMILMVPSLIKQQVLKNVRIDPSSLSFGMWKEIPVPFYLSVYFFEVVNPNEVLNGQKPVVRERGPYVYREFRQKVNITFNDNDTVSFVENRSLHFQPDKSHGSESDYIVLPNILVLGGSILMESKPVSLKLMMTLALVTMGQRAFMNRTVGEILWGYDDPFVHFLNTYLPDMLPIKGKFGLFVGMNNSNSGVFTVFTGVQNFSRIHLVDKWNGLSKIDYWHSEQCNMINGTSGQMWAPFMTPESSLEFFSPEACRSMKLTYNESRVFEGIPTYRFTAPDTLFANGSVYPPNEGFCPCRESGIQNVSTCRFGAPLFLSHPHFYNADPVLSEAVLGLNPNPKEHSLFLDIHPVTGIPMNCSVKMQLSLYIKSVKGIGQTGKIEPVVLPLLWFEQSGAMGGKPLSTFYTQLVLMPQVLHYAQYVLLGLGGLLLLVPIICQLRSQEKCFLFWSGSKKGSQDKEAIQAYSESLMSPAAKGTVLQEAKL
SR-BI DiI-HDL act – SR-BI HDL lipid transfer activation; CHO ldlA[mSR-BI] cells, DiI-HDL uptake fluorescence, 3 h; 100 = double the neutral-control signal; activation, % at 12.5 µM; 320,000 tested, 0.096% active;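 active = mean replicate activation of at least 60% and every replicate at or above 60%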
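material = CHO ldlA[mSR-BI] cells | medium = Ham's F12 with 0.5% BSA, HEPES 25 mM, pH 7.4 | reagent = fluorescent DiI-HDL, 10 µg/mL final | compound dosing = single-point compound dose | incubation = 3 h, 37 °C | measured by = bottom-read fluorescence, 550/595 nm | measure = HDL uptake via cellular fluorescence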
PglD inh – PglD (C. jejuni) enzyme inhibition | inhibition, % at 12.5 µM | purified PglD enzyme, DTNB colorimetric CoA detection | AID 602405 | 360,000 tested, 0.098% active; in the data active = inhibition above about 16%, passing the limit was not always enough
A number is an active result; n = inactive; x = no result shown; [ ] = another dose, or the depositor's remark.

SMILES | Glyco luc inh | Rtt109 HAT inh | HIV Env fusion | SR-BI HDL uptake | SR-BI DiI-HDL act | PglD inh
C[C@@H]1CN([C@@H](C)CO)C(=O)c2cc(-c3ccccc3F)cnc2O[C@@H]1CN(C)Cc1ccccc1 | x | x | n | x | x | n
O=C(N/N=C/c1ccsc1)c1cc(-c2ccncc2)nc2ccccc12 | n | n | n | n | n | x
Cc1cc2c(=Cc3ccc(N(C)C)cc3)c3ccccc3n2[n+]1C | 66 | n | n | n | n | x
CCN(CC)c1ccc(/C=N/NC(=O)c2cccc(S(=O)(=O)N3CCOCC3)c2)c(O)c1 | n | n | n | 113.7 | n | n
Cc1ccc2c(c1)C(=O)N1[C@H]3c4ccccc4OC[C@@H]3[C@H](c3ccccc3)[C@]1(C)C(=O)N2 | 31 | n | x | n | n | n
COc1ccccc1CNC(=O)c1cc2ccccc2o1 | n | n | n | x | x | n
COC(=O)c1ccc(-c2ccc(OC)c([C@H]3[C@H]4C=CC[C@@H](C)[C@@H]4C(=O)N3Cc3ccccc3)c2)cc1 | n | n | 64.0 | n | n | n
Cc1cc(=O)[nH]c(NN=Cc2cc(Br)ccc2O)n1 | n | n | n | 96.8 | n | n
COc1ccc(NC2=C(C)C(=O)CC2)cc1 | 32 | n | x | n | n | n
CSc1sc(C(=O)O)c2c1C(=O)CC(C)(C)C2 | n | n | n | n | n | n
CCCC#Cc1ccc2c(c1)O[C@@H](CN(C)C(=O)Nc1ccccc1F)[C@H](C)CN([C@H](C)CO)S2(=O)=O | x | x | n | x | x | n
COC(=O)c1cc2c(-c3ccccc3)cc3ccccn3c-2c1C(=O)OC | n | n | x | 84.5 | n | n
Cc1ccccc1NC(=O)CSc1nc(Nc2ccccc2)nc(N2CCOCC2)n1 | n | n | x | 80.6 | n | n
COc1ccc2oc(/C=C/N(C)C)c(C(=O)c3ccc(Cl)cc3)c2c1 | n | n | x | 77.7 | n | n
C[C@H]1CN([C@@H](C)CO)C(=O)c2cc(NC(=O)Cn3cnnn3)ccc2O[C@@H]1CN(C)C(=O)Nc1ccc(F)cc1 | x | x | n | x | x | n
O=C(CCNC(=O)c1ccccc1Cl)NCCC1=CCCCC1 | n | n | 58 | n | n | n
C[C@H]1CN([C@@H](C)CO)C(=O)c2cccc(NS(=O)(=O)c3ccccc3)c2O[C@@H]1CN(C)CC1CCCCC1 | x | x | n | x | x | n
C[C@H]1CN([C@@H](C)CO)C(=O)c2cc(NC(=O)NC3CCCCC3)ccc2O[C@H]1CN(C)C | x | x | n | x | x | n
COc1ccccc1/C=C/C(=O)Nc1ccc2c(c1)CCC2 | n | n | n | 72.5 | n | x
O=C(N/N=C/c1ccccn1)c1cccc([N+](=O)[O-])c1 | n | n | n | n | n | x
O=C1CC(SC(=Nc2ccccc2)Nc2ccccc2)C(=O)N1c1cccc2ccccc12 (centres undefined) | n | n | x | 92.8 | n | n
O=C(C[C@H]1CC[C@H]2[C@@H](COC[C@H](O)CN2Cc2ccccc2F)O1)N1CCc2ccccc2C1 | x | x | x | x | x | n
COC(=O)C(CC(C)C)N(Cc1cc(OC)cc(OC)c1)S(=O)(=O)c1ccccc1Br (centres undefined) | n | n | 59 | n | n | n
O=C(CCCc1nc(-c2ccccc2)no1)Nc1cccnc1 | n | n | n | n | n | n
CCCC(=O)Nc1ccc2c(c1)OC[C@H](C)N(Cc1ccncc1)C[C@@H](C)[C@H](OC)CN(C)C2=O | x | x | n | x | x | n
SMILES | Glyco luc inh | Rtt109 HAT inh | HIV Env fusion | SR-BI HDL uptake | SR-BI DiI-HDL act | PglD inh
O=C(NC1CC(=O)N(c2ccccc2)C1)C(=O)c1c[nH]c2ccccc12 (centres undefined) | n | n | 62 | n | n | n
O=C(O)C[C@@H]1C=C[C@@H](NC(=O)c2ccncc2)[C@H](CO)O1 | x | x | n | x | x | n
C[C@H]1CN([C@@H](C)CO)S(=O)(=O)c2ccc(-c3ccc(F)cc3)cc2O[C@H]1CN(C)Cc1cccc(F)c1 | x | x | 62[16.7 µM] | x | x | x
Cc1ccc(S(=O)(=O)N(C)C[C@H]2Oc3ccc(NC(=O)C4CC4)cc3CC(=O)N([C@H](C)CO)C[C@@H]2C)cc1 | x | x | x | x | x | 15
COc1ccc(S(=O)(=O)N(C)C[C@@H]2Oc3ccc(NC(=O)C4CCCCC4)cc3CC(=O)N([C@H](C)CO)C[C@@H]2C)cc1 | x | x | 74[16.7 µM] | x | x | n
Cc1ccc(C(=O)NNc2c3ccccc3nc3ccccc23)cc1 | n | n | n | 97 | n | n
CNC[C@@H]1Oc2ccc(NC(=O)C3CC3)cc2CC(=O)N([C@@H](C)CO)C[C@@H]1C | x | x | n | x | x | n
C[C@@H]1CCCCO[C@@H](CN(C)C(=O)NC2CCCCC2)[C@@H](C)CN([C@H](C)CO)C(=O)c2cc(NS(=O)(=O)c3ccccc3)ccc2O1 | x | x | n | x | x | n
Cc1ccc2cccc(Oc3ncnc4sc(C)c(C)c34)c2n1 | n | n | n | 77 | n | x
Cc1cc(NC(=O)CS(=O)(=O)c2cn(Cc3ccccc3Cl)c3ccccc23)no1 | n | n | 90 | n | n | n
CN1C(=O)c2cc(NC(=O)c3cccc(F)c3)ccc2OC[C@H]2O[C@H](CC(=O)N3CCc4ccccc4C3)CC[C@H]21 | x | x | x | x | x | n
O=C(Nc1ccc(Cl)cc1)c1cc2c(cc1O)[nH]c1ccccc12 | n | n | 62 | n | n | n
Cc1noc(C)c1NC(=O)N(C)C[C@@H]1Oc2ccc(NC(=O)Nc3ccccc3)cc2C(=O)N([C@H](C)CO)C[C@@H]1C | x | x | n | x | x | n
COc1ccc2c(c1)OC[C@H]1[C@H]2N2C(=O)CN(CC3CCCO3)C(=O)[C@@]2(C)[C@H]1c1ccccc1 (some centres undefined) | n | n | n | n | n | n
C[C@H](CO)N1C[C@H](C)[C@H](CN(C)Cc2cccnc2)Oc2cc(C#CCN(C)C)ccc2S1(=O)=O | x | x | n | x | x | n
Cc1ccc(COC[C@H](CC(C)C)N2CCN(C(=O)c3cccc(C(F)(F)F)c3)CCC2=O)cc1 | x | x | n | x | x | x
COc1ccc(-c2ccc3c(c2)[C@H]2[C@H](CCN2C(=O)Cc2cccnc2)[C@H](CO)N3C)cc1 | x | x | x | x | x | n
O=C(Nc1ccc(Oc2ccccc2)cc1)c1csc([C@H]2C[C@H](O)[C@@H](CO)O2)n1 | n | x | 68 | x | x | n
COc1ccccc1NC(=O)Cn1cnc2sc(C(=O)Nc3ccc(OC)c(OC)c3)c(C)c2c1=O | n | n | n | 83 | n | n
CCCN1C[C@H](C)[C@H](OC)CN(C)C(=O)c2cc(NS(=O)(=O)c3cn(C)cn3)ccc2OC[C@H]1C | x | x | x | x | x | n
COc1ccc(Br)cc1CN(C)C(C)C(=O)Nc1cccc(C(C)=O)c1 (centres undefined) | n | 52.7 | n | n | n | x
C[C@@H]1CN([C@H](C)CO)C(=O)Cc2cc(NC(=O)CCC(F)(F)F)ccc2O[C@H]1CN(C)C(=O)Nc1cccc2ccccc12 | x | x | n | x | x | n
COC(=O)c1ccccc1-c1c2ccc(=N)cc-2oc2cc(N)ccc12 | n | n | n | 76.6 | n | n

Screens: PubChem BioAssay, Broad Institute
